Usually IC50 stands for the concentration that inhibits the measured activity by half. A low value points to greater potency in that assay. As a reminder, the inhibition is the change of the read-out against control, counted positive when it falls. A lower inhibition goes with little suppression.

This is an account of results in ChEMBL document CHEMBL1135382, “First dual NK(1) antagonists-serotonin reuptake inhibitors: synthesis and SAR of a new class of potential antidepressants” (Bioorg Med Chem Lett, 2002).

The nature of series [1]: Lipophilicity. It is filed as physicochemical.
Series [2] deals with Sodium-dependent serotonin transporter (Rattus norvegicus, UniProt P31652). Put plainly: Binding affinity at serotonin transporter from rat cerebral cortex by [3H]-paroxetine displacement. Type of series: tissue-based. Put shortly:
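Rat cerebral cortex membranes (100–200 μg protein) were incubated 120 min at 25 °C in 50 mM Tris–HCl pH 7.4 with 2 mM MgCl2 and 0.05 nM radioligand. Nonspecific binding was defined with 5 μM imipramine.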

The target in series [3] is T1, Substance-P receptor (Homo sapiens, UniProt P25103). The experiment in a line: Binding affinity at human Tachykinin receptor 1 expressed in CHO cells by [3H]-substance P displacement. It is filed as cell-based. Put shortly: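 Membranes (10–20 μg protein) from CHO cells expressing human NK1 receptor were incubated 60 min at 25 °C in 50 mM Tris–HCl pH 7.4 with 2 mM MgCl2, 100 μg/mL bacitracin and 0.25 nM [3H]substance P.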
T1 sequence (P25103 whole entry): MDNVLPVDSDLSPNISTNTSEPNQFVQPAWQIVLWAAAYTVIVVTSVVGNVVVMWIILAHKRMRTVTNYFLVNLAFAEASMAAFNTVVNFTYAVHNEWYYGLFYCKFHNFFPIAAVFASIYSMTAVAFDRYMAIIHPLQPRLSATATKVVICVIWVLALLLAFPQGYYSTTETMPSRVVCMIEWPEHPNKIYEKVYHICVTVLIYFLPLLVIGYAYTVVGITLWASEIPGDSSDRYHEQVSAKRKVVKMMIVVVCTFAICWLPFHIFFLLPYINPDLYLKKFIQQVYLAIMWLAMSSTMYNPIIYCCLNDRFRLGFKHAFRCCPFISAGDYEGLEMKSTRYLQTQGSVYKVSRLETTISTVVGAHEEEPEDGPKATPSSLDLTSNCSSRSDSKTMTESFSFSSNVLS

Series [4] addresses T1, Substance-P receptor. The experiment in a line: Binding affinity towards human Tachykinin receptor 1 expressed in CHO cells using [3H]-substance P; Less than 50% inhibition at 10e-5 M. It is filed as cell-based.

Chain of Sodium-dependent serotonin transporter (P31652 whole entry): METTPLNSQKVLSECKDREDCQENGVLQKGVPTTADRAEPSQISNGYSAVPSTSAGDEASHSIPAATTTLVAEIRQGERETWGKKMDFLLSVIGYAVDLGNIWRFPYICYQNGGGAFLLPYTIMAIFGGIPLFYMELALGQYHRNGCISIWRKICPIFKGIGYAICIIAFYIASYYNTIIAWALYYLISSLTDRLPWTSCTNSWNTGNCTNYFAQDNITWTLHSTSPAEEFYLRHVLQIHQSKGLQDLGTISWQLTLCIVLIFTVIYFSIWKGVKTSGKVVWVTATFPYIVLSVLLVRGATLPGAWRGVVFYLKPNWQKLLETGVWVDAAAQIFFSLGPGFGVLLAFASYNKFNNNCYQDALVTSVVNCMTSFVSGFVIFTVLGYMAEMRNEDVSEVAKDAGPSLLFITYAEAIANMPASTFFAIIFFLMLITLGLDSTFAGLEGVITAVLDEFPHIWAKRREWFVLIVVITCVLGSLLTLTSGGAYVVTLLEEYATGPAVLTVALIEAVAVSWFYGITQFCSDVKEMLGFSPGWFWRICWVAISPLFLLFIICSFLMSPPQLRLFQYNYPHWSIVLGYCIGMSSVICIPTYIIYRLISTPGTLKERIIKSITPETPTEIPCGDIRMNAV

With `O=C(COc1cc(Cl)cc(Cl)c1)N(Cc1cccc(Cl)c1)C1CCNCC1`, the “Log K' IAM” value in series [1] was 3.1. The IC50 in series [2] was 50.1 nM; on Substance-P receptor [3] it was 126 nM.
For `Cc1cccc(CN(C(=O)COc2cc(C(F)(F)F)cc(C(F)(F)F)c2)C2CCNCC2)c1`, in that order: 3.3, 251 nM and 79.4 nM.
For `O=C(CCc1cc(C(F)(F)F)cc(C(F)(F)F)c1)N(Cc1ccccc1Cl)C1CCNCC1`, in that order: 3.2, 200 nM and 100 nM.
With `O=C(CCc1cc(C(F)(F)F)cc(C(F)(F)F)c1)N(Cc1ccc(F)cc1)C1CCNCC1`, the “Log K' IAM” value in series [1] stood at 2.9. For the same compound, the IC50 was 316 nM in series [2] and 31.6 nM at Substance-P receptor [3].
As for `O=C(COc1cc(C(F)(F)F)cc(C(F)(F)F)c1)N(c1cc(Cl)cc(Cl)c1)C1CCNCC1`, the “Log K' IAM” value in series [1] is 3.4. This compound gave a concentration for half-maximal inhibition (IC50) in series [2] of 158 nM. Further, on Substance-P receptor [4], the inhibition is below 5%.
The like results for `O=C(COc1cc(F)cc(F)c1)N(Cc1cccc(Cl)c1)C1CCNCC1` were, in that order, 2.4, 20 nM and below 5%.
For `O=C(COc1cc(C(F)(F)F)cc(C(F)(F)F)c1)N(c1ccc(Cl)c(Cl)c1)C1CCNCC1`, the “Log K' IAM” value in series [1] amounted to 3.4. Moreover, the IC50 in series [2] was 158 nM; at Substance-P receptor [3] it was 31.6 nM.
The like results for `Fc1ccc(CN(CCCc2cc(C(F)(F)F)cc(C(F)(F)F)c2)C2CCNCC2)cc1` were, in that order, 3.8, 25.1 nM and 126 nM.
For `O=C(COc1cc(C(F)(F)F)cc(C(F)(F)F)c1)N(c1ccc(F)cc1)C1CCNCC1`, in that order: 2.5, 631 nM and 316 nM.
As to `O=C(COc1cc(F)cc(C(F)(F)F)c1)N(c1ccc(Cl)c(Cl)c1)C1CCNCC1`, the “Log K' IAM” value in series [1] was found to be 3. In series [2], this compound showed an IC50 of 39.8 nM. Further, the inhibition on Substance-P receptor [4] was below 5%.
As for `Cc1cc(C)cc(OCC(=O)N(Cc2cccc(Cl)c2)C2CCNCC2)c1`, in series [1], the “Log K' IAM” value came to 2.6. The IC50 in series [2] was 25.1 nM; on Substance-P receptor [3] it was 100 nM.
For `O=C(COc1cc(C(F)(F)F)cc(C(F)(F)F)c1)N(Cc1ccccc1Cl)C1CCNCC1`, in that order: 3.2, 158 nM and 126 nM.
Regarding `O=C(COc1cc(C(F)(F)F)cc(C(F)(F)F)c1)N(Cc1cccc(Cl)c1)C1CCNCC1`, the “Log K' IAM” value in series [1] was determined as 3.4. For the same compound, the IC50 in series [2] was 158 nM; at Substance-P receptor [3], 25.1 nM.
The like results for `Fc1ccc(N(CCCc2cc(C(F)(F)F)cc(C(F)(F)F)c2)C2CCNCC2)cc1` were, in that order, 3.9, 39.8 nM and 50.1 nM.
As to `O=C(COc1cc(F)cc(C(F)(F)F)c1)N(Cc1cccc(Cl)c1)C1CCNCC1`, the “Log K' IAM” value in series [1] is recorded as 2.9. The same compound showed an IC50 in series [2] of 100 nM. The same compound gave an inhibition at Substance-P receptor [4] below 5%.
In the case of `Cc1cccc(CN(C(=O)CCc2cc(C(F)(F)F)cc(C(F)(F)F)c2)C2CCNCC2)c1`, the “Log K' IAM” value in series [1] is given as 3.2. Moreover, the IC50 in series [2] was 200 nM; at Substance-P receptor [3] it was 25.1 nM.
The like results for `O=C(CCc1cc(C(F)(F)F)cc(C(F)(F)F)c1)N(c1ccc(F)cc1)C1CCNCC1` were, in that order, 2.9, 251 nM and 200 nM.
The like results for `O=C(COc1cc(C(F)(F)F)cc(C(F)(F)F)c1)N(c1cccc(Cl)c1)C1CCNCC1` were, in that order, 3, 158 nM and 200 nM.
